The values below come from PubChem BioAssay.

Calls of active or inactive are those of the source.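 The calls were made as follows, unless noted: active = viability at or below 10% of carrier control in both of two separate runs; inconclusive = viability at or below 10% in only one of the two runs; inactive = the rest.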

A short description of test [1]: Her2 expression decrease, cell viability multiplex – SKBR3 breast tumor cells, AlphaScreen, ATP viability, primary screen (AID 461;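 active = Her2 level under about 52% in both replicate screens, with viability over 70% of control, limit read from the data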;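 as to Her2 level: lower value means less Her2 protein in the cells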;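 as to viability: percent of carrier control wells set as 100% viability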). Conditions: SKBR3 Her2 protein level, 18-24 h, measured here: SKBR3 viability, ATP luminescence, at 10 µM. For orientation: Bead proximity is the source of the signal in Alpha formats.
Test [2] addresses Receptor tyrosine-protein kinase erbB-2 (Homo sapiens) (UniProt P04626). The description is as above. To be noted: 18-24 h, at 10 µM, stronger effect = lower value.
A short description of test [3]: reduced viability of SK-BR-3 breast cancer cells – cell-based, 24 h, human, pilot screen (AID 572).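 Also: compound exposure lasted between 18 and 24 h rather than exactly 24 h; 100% = carrier-treated control wells.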 To be noted: SK-BR-3 viability, CellTiter-Glo luminescence, at 10 µM, stronger effect = lower value.
Test [4] in a line: HUVEC growth inhibition – cell-based, human, primary screen (AID 575;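 active = viability at or below 30% in both replicate assays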;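 also: 100% = median of untreated cell wells with 0.1% DMSO on each plate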). To be noted: HUVEC proliferation, CellTiter-Glo luminescence, 72 h; at 10 µM; stronger effect = lower value. The method, boiled down:
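Test system – primary HUVEC, no more than 12 passages · Dosing – one dose, 10 µM final, 0.1% DMSO · Times – 72 h treatment at 37 °C · Measured by – ATP-based CellTiter-Glo luminescent read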
Background: Cellular ATP, detected with luciferase, serves as a proxy for viable cell number.

Test [5] can be described thus: H69AR cell proliferation blockers – human, duplicate replicates, primary screen (AID 580;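 active = viability at or under a set limit in both replicates, limit being median viability minus 3 SD, cut at about 48% in these data, passing the limit was not always enough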;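 also: 100% = mean luminescence of untreated wells and 0% = no signal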). Conditions: H69AR lung tumor cells viability, ATP luminescence, 72 h; at 10 µM; stronger effect = lower value.
Test [6] can be described thus: MRP1 drug-resistance reversers in H69AR cells – cell-based, doxorubicin co-treatment, pilot screen (AID 601;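 active = viability loss from added drug above about 55%, and viability with drug at most 40%, in both replicates, limit read from the data, passing the limit was not always enough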). To be noted: CellTiter-Glo, 72 h, at 10 µM; for differential viability (reversal): stronger effect = higher value.
Test [7] in a line: yeast transport mutant growth inhibition pilot in 384-well plates, post-Golgi transport modulator project (AID 636; in the data active = inhibition above about 31%). To be noted: absorbance 615 nm, about 18 h, stronger effect = higher value.
A short description of test [8]: growth suppression of yeast trafficking mutant, preliminary HTS, modulators of trafficking downstream of Golgi apparatus project, 1536-format plate, OD 615 nm (AID 637; in the data active = inhibition above about 30%). Conditions: yeast transport mutant growth, absorbance 615 nm, 18 h; stronger effect = higher value.
[9] abbreviates: H69AR cells + 2 uM doxorubicin, measured here: viability with 2 uM doxorubicin, stronger effect = lower value.
The mark [10] stands for this setting: H69AR cells, compound alone cytotoxicity.

Receptor tyrosine-protein kinase erbB-2 (Homo sapiens), sequence (P04626 whole entry, looked up): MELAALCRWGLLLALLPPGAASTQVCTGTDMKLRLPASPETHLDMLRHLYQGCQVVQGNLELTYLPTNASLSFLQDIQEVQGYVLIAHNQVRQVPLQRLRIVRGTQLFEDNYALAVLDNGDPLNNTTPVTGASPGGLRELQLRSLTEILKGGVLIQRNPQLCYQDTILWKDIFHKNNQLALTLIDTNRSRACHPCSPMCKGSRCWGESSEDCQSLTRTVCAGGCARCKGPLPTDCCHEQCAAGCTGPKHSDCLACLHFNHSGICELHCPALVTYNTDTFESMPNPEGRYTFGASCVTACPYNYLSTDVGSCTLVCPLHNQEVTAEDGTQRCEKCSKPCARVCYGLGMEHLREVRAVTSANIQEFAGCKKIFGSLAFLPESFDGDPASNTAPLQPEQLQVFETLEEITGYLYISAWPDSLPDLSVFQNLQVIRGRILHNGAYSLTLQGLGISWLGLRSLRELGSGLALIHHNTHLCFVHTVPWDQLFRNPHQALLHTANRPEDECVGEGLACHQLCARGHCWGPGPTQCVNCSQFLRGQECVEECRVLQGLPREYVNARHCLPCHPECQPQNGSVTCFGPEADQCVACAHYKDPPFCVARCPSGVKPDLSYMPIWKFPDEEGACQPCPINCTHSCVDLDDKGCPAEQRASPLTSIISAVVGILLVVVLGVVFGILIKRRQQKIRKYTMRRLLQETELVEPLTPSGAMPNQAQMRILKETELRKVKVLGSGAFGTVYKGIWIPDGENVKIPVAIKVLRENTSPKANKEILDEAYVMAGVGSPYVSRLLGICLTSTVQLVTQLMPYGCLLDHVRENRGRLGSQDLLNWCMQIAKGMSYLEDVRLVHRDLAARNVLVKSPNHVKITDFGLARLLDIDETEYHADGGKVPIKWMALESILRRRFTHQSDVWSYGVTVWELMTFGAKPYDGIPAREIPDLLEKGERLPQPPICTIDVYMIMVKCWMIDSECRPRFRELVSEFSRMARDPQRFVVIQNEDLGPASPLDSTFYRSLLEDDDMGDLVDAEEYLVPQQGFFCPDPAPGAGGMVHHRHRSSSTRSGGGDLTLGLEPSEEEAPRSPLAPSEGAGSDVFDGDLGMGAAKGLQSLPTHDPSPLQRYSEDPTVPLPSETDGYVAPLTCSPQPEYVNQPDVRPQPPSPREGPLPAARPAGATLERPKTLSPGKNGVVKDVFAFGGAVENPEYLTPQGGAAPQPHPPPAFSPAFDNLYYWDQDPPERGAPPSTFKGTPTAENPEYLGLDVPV

The term viability denotes a read-out of living cells in per cent, often relative to untreated cells. The term inhibition denotes the drop in the measured response relative to a control, in per cent. On to `Cc1nc2c(o1)CCc1ccccc1C2O` (stereo not given), for which the viability in test [1] is 96%; in test [3] it was 96% (inactive); in test [4], 93.9% (inactive); in test [5], 94.4% (inactive); in test [6] (setting [9]), 99.7%; in test [6] (setting [10]), 94.4%. Also, in test [2], the Her2 level is 91% (inactive). Also, the differential viability (reversal) in test [6] (H69AR cells + 2 uM doxorubicin) is -5.3% (inactive). Besides, the inhibition was -4% (inactive) in test [7] and -2.95% (inactive) in test [8].
`COc1cc(OC)cc(-c2nc3cc(C)ccc3o2)c1`: the viability in test [1] was 95.5%; in test [3] it was 95.5% (inactive); in test [4], 62.8% (inactive); in test [5], 73% (inactive); in test [6] (setting [9]), 75.8%; in test [6] (setting [10]) it was 73%. In test [2], the Her2 level is 70.5% (inactive). The differential viability (reversal) in test [6] (H69AR cells + 2 uM doxorubicin) was -2.79% (inactive). Further, the inhibition in test [7] was -3.16% (inactive); in test [8] it was -4.52% (inactive).
For `CCOC(=O)c1ccc(N2C(=O)CC(N(C)CCc3ccc(OC)c(OC)c3)C2=O)cc1` (stereo not given), the viability in test [1] is 102%; in test [3], 102% (inactive); in test [4], 101% (inactive); in test [5], 96.8% (inactive); in test [6] (setting [9]), 84.7%; in test [6] (setting [10]), 96.8%. Moreover, the Her2 level in test [2] was 123% (inactive). For the same compound, the differential viability (reversal) in test [6] (H69AR cells + 2 uM doxorubicin) was 12.1% (inactive). Also, the inhibition in test [7] was -2.73% (inactive); in test [8] it was -8.83% (inactive).
Regarding `CCn1c(SCC(=O)NCc2ccco2)nc2c(c1=O)SC(C)C2` (stereo not given), the viability was 95% in test [1]; 95% (inactive) in test [3]; 103% (inactive) in test [4]; 91.3% (inactive) in test [5]; 91.7% in test [6] (setting [9]); 91.3% in test [6] (setting [10]). Further, in test [2], the Her2 level was 91% (inactive). Besides, in test [6] (H69AR cells + 2 uM doxorubicin), the differential viability (reversal) is -0.41% (inactive). Further, the inhibition in test [7] was -4.4% (inactive); in test [8], -0.98% (inactive).
As for `FC(F)(F)c1cccc(N2CCN(Cc3cccnc3)CC2)c1`, the viability in test [1] is 90.5%; in test [3], 90.5% (inactive); in test [4], 101% (inactive); in test [5] it was 110% (inactive); in test [6] (setting [9]), 84.9%; in test [6] (setting [10]), 110%. For the same compound, the Her2 level in test [2] was 99.5% (inactive). Moreover, the differential viability (reversal) in test [6] (H69AR cells + 2 uM doxorubicin) is 25.3% (inactive). In addition, the inhibition in test [7] is -0.4% (inactive); in test [8], -1.61% (inactive).
With `Cc1cc(C)c2c(n1)nn1c(C3CC3)cc(C(F)(F)F)nc21`, the viability was 106% in test [1]; 106% (inactive) in test [3]; 90.7% (inactive) in test [4]; 92.4% (inactive) in test [5]; 96.4% in test [6] (setting [9]); 92.4% in test [6] (setting [10]). Moreover, in test [2], the Her2 level is 89% (inactive). The differential viability (reversal) in test [6] (H69AR cells + 2 uM doxorubicin) was -4.02% (inactive). Besides, the inhibition in test [7] is -5.41% (inactive); in test [8], 2.54% (inactive).
`CCOc1ccccc1C(=O)NC(C)c1ccc2c(c1)OCO2` (stereo not given): the viability in test [1] is 104%; in test [3], 104% (inactive); in test [4] it was 67.6% (inactive); in test [5], 23.5% (active); in test [6] (setting [9]), 80%; in test [6] (setting [10]), 23.5%. The Her2 level in test [2] is 99% (inactive). Further, the differential viability (reversal) in test [6] (H69AR cells + 2 uM doxorubicin) is -56.4% (inactive). Moreover, the inhibition in test [7] is -6.89% (inactive); in test [8], -4.26% (inactive).
Regarding `CCOC(=O)c1c(NCc2ccc3c(c2)OCO3)c2ccccc2[nH]c1=O`, the viability in test [1] is 100%; in test [3], 100% (inactive); in test [4], 100% (inactive); in test [5] it was 87.3% (inactive); in test [6] (setting [9]) it was 93.1%; in test [6] (setting [10]), 87.3%. In addition, the Her2 level in test [2] was 69.5% (inactive). The differential viability (reversal) in test [6] (H69AR cells + 2 uM doxorubicin) was -5.86% (inactive). Moreover, the inhibition in test [7] was -8.78% (inactive); in test [8], 1.33% (inactive).
Consider `O=c1c[n+]([O-])c2ccccc2n1OCc1c(F)cccc1F`, for which the viability in test [1] is 90.5%; in test [3] it was 90.5% (inactive); in test [4], 93.4% (inactive); in test [5] it was 88.2% (inactive); in test [6] (setting [9]) it was 86.3%; in test [6] (setting [10]), 88.2%. Further, in test [2], the Her2 level is 70.5% (inactive). For the same compound, the differential viability (reversal) in test [6] (H69AR cells + 2 uM doxorubicin) is 1.98% (inactive). For the same compound, the inhibition is -3.33% (inactive) in test [7] and -1.59% (inactive) in test [8].
As to `COc1ccc(Cc2nnc(NC(=O)Cc3cccs3)s2)cc1`, the viability is 104% in test [1]; 104% (inactive) in test [3]; 103% (inactive) in test [4]; 106% (inactive) in test [5]; 101% in test [6] (setting [9]); 106% in test [6] (setting [10]). In addition, the Her2 level in test [2] was 112% (inactive). Also, in test [6] (H69AR cells + 2 uM doxorubicin), the differential viability (reversal) was 5.58% (inactive). Further, the inhibition was 0.41% (inactive) in test [7] and -4.29% (inactive) in test [8].
For `O=C(NCc1ccc2c(c1)OCO2)c1ccccn1`, the viability in test [1] was 98.5%; in test [3] it was 98.5% (inactive); in test [4], 92.8% (inactive); in test [5], 88.5% (inactive); in test [6] (setting [9]) it was 85.2%; in test [6] (setting [10]), 88.5%. Moreover, in test [2], the Her2 level was 107% (inactive). For the same compound, the differential viability (reversal) in test [6] (H69AR cells + 2 uM doxorubicin) was 3.29% (inactive). The inhibition is -6.27% (inactive) in test [7] and -12.1% (inactive) in test [8].
Take `CC(=O)Nc1ccc(S(=O)(=O)NCc2cn3c(C)csc3n2)cc1`: the viability in test [1] is 116%; in test [3], 116% (inactive); in test [4], 107% (inactive); in test [5] it was 102% (inactive); in test [6] (setting [9]) it was 81.3%; in test [6] (setting [10]), 102%. For the same compound, the Her2 level in test [2] is 106% (inactive). Besides, in test [6] (H69AR cells + 2 uM doxorubicin), the differential viability (reversal) is 20.4% (inactive). Besides, the inhibition in test [7] was -8.31% (inactive); in test [8] it was -3.02% (inactive).
Take `O=C(CN1C(=O)c2ccccc2S1(=O)=O)NCc1ccccn1`: the viability in test [1] was 94%; in test [3], 94% (inactive); in test [4], 86.1% (inactive); in test [5] it was 98.5% (inactive); in test [6] (setting [9]), 97.8%; in test [6] (setting [10]) it was 98.5%. The Her2 level in test [2] was 92% (inactive). Further, in test [6] (H69AR cells + 2 uM doxorubicin), the differential viability (reversal) is 0.67% (inactive). Also, the inhibition in test [7] was -1.43% (inactive); in test [8], 1.11% (inactive).
In the case of `CCOC(=O)NC1(NCc2ccccc2)Oc2ccccc2O1`, the viability is 92.5% in test [1]; 92.5% (inactive) in test [3]; 58.5% (inactive) in test [4]; 36.8% (active) in test [5]; 61.7% in test [6] (setting [9]); 36.8% in test [6] (setting [10]). Moreover, the Her2 level in test [2] is 101% (inactive). In addition, the differential viability (reversal) in test [6] (H69AR cells + 2 uM doxorubicin) was -25% (inactive). Besides, the results for the inhibition in test [7] and in test [8] were 6.23% (inactive) and -8.69% (inactive), respectively.
On to `O=S(=O)(Nc1nc2ccccc2nc1NCc1ccco1)c1ccc(Cl)cc1`, for which the viability is 94% in test [1]; 94% (inactive) in test [3]; 69.6% (inactive) in test [4]; 65.3% (inactive) in test [5]; 69.8% in test [6] (setting [9]); 65.3% in test [6] (setting [10]). Besides, the Her2 level in test [2] was 103% (inactive). Besides, the differential viability (reversal) in test [6] (H69AR cells + 2 uM doxorubicin) was -4.42% (inactive). In addition, the inhibition in test [7] was -4.42% (inactive); in test [8] it was 4.83% (inactive).
